The results in this text go back to ChEMBL document CHEMBL4138284, “Biomimetic Stereoselective Sulfa-Michael Addition Leads to Platensimycin and Platencin Sulfur Analogues against Methicillin-Resistant Staphylococcus aureus” (J Nat Prod, 2018).

Converted amounts (≈) assume the structure as drawn.

The first assay deals with Staphylococcus aureus. The experiment in a line: Antibacterial activity against methicillin-resistant Staphylococcus aureus isolate 8 incubated overnight by agar dilution method. Format: functional. Put shortly:
(§1)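 MIC by agar dilution. Strains were grown overnight in LB broth and diluted, then about 10^4 CFU (2 μL spots) were spotted onto LB agar plates containing test compound at 0.5 to 8 μg mL−1 agar. Plates were incubated overnight at 37 °C and inspected for growth. Clinical MSSA and MRSA isolates came from local hospitals.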
A general note: Agar dilution tests growth on a series of plates holding different concentrations.
For orientation: MIC means the lowest concentration found to suppress growth. `C[C@]12C[C@@]34C=CC(=O)[C@@](C)(CCC(=O)Nc5c(O)ccc(C(=O)O)c5O)[C@@H]3[C@H](C[C@@H]1C4)O2` returned an MIC of 1 µg/mL (≈ 2.27 µM).

For `C[C@]12C[C@]34C[C@@H]1C[C@H](O2)[C@H]3[C@](C)(CCC(=O)Nc1c(O)ccc(C(=O)O)c1O)C(=O)C[C@@H]4SC(=O)c1cc(F)cc(F)c1`, the lowest concentration to inhibit growth (MIC) was 2 µg/mL (≈ 3.25 µM).

Consider `C[C@]12C[C@]34C[C@@H]1C[C@H](O2)[C@H]3[C@](C)(CCC(=O)Nc1c(O)ccc(C(=O)O)c1O)C(=O)C[C@@H]4SC(=O)c1ccccc1F`, for which the MIC came out at 1 µg/mL (≈ 1.67 µM).

In a further assay the test system is Staphylococcus aureus. The experiment in a line: Antibacterial activity against methicillin-sensitive Staphylococcus aureus isolate 2 incubated overnight by agar dilution method. Format: functional. Put shortly:
as §1
The compound `C[C@]12C[C@@]34C=CC(=O)[C@@](C)(CCC(=O)Nc5c(O)ccc(C(=O)O)c5O)[C@@H]3[C@H](C[C@@H]1C4)O2` came in with a minimum inhibitory concentration (MIC) of 0.5 µg/mL (≈ 1.13 µM).

The compound `C[C@]12C[C@]34C[C@@H]1C[C@H](O2)[C@H]3[C@](C)(CCC(=O)Nc1c(O)ccc(C(=O)O)c1O)C(=O)C[C@@H]4SC(=O)c1cc(F)cc(F)c1` showed an MIC of 1 µg/mL (≈ 1.62 µM).

For the compound `C[C@]12C[C@]34C[C@@H]1C[C@H](O2)[C@H]3[C@](C)(CCC(=O)Nc1c(O)ccc(C(=O)O)c1O)C(=O)C[C@@H]4SC(=O)c1ccccc1F`, 1 µg/mL (≈ 1.67 µM) was the least that counted as inhibitory (MIC).

A further assay has as its system Staphylococcus aureus. The experiment in a line: Antibacterial activity against methicillin-sensitive Staphylococcus aureus isolate 4 incubated overnight by agar dilution method. Type of assay: functional. Put shortly:
as §1
Compound `C[C@]12C[C@@]34C=CC(=O)[C@@](C)(CCC(=O)Nc5c(O)ccc(C(=O)O)c5O)[C@@H]3[C@H](C[C@@H]1C4)O2` registered an MIC of 0.5 µg/mL (≈ 1.13 µM).

Turning to `C[C@]12C[C@]34C[C@@H]1C[C@H](O2)[C@H]3[C@](C)(CCC(=O)Nc1c(O)ccc(C(=O)O)c1O)C(=O)C[C@@H]4SC(=O)c1cc(F)cc(F)c1`, the MIC came out at 2 µg/mL (≈ 3.25 µM).

In the case of `C[C@]12C[C@]34C[C@@H]1C[C@H](O2)[C@H]3[C@](C)(CCC(=O)Nc1c(O)ccc(C(=O)O)c1O)C(=O)C[C@@H]4SC(=O)c1ccccc1F`, 1 µg/mL (≈ 1.67 µM) was the least that counted as inhibitory (MIC).

The next assay deals with Staphylococcus aureus. The experiment in a line: Antibacterial activity against methicillin-resistant Staphylococcus aureus isolate 7 incubated overnight by agar dilution method. Type of assay: functional. Put shortly:
as §1
For `C[C@]12C[C@@]34C=CC(=O)[C@@](C)(CCC(=O)Nc5c(O)ccc(C(=O)O)c5O)[C@@H]3[C@H](C[C@@H]1C4)O2`, the MIC worked out at 1 µg/mL (≈ 2.27 µM).

For `C[C@]12C[C@]34C[C@@H]1C[C@H](O2)[C@H]3[C@](C)(CCC(=O)Nc1c(O)ccc(C(=O)O)c1O)C(=O)C[C@@H]4SC(=O)c1cc(F)cc(F)c1`, the minimum inhibitory concentration (MIC) was found to be 2 µg/mL (≈ 3.25 µM).

Compound `C[C@]12C[C@]34C[C@@H]1C[C@H](O2)[C@H]3[C@](C)(CCC(=O)Nc1c(O)ccc(C(=O)O)c1O)C(=O)C[C@@H]4SC(=O)c1ccccc1F` had an MIC of 2 µg/mL (≈ 3.35 µM).

The next assay concerns Staphylococcus aureus. The assay can be described thus: Antibacterial activity against methicillin-sensitive Staphylococcus aureus isolate 3 incubated overnight by agar dilution method. Type of assay: functional. A digest of the protocol:
as §1
The compound `C[C@]12C[C@@]34C=CC(=O)[C@@](C)(CCC(=O)Nc5c(O)ccc(C(=O)O)c5O)[C@@H]3[C@H](C[C@@H]1C4)O2` came in with an MIC of 0.5 µg/mL (≈ 1.13 µM).

`C[C@]12C[C@]34C[C@@H]1C[C@H](O2)[C@H]3[C@](C)(CCC(=O)Nc1c(O)ccc(C(=O)O)c1O)C(=O)C[C@@H]4SC(=O)c1cc(F)cc(F)c1`: inhibition of growth (MIC) required 2 µg/mL (≈ 3.25 µM).

The compound `C[C@]12C[C@]34C[C@@H]1C[C@H](O2)[C@H]3[C@](C)(CCC(=O)Nc1c(O)ccc(C(=O)O)c1O)C(=O)C[C@@H]4SC(=O)c1ccccc1F` returned an MIC of 1 µg/mL (≈ 1.67 µM).

The subject of another assay is Staphylococcus aureus. The experiment in a line: Antibacterial activity against methicillin-resistant Staphylococcus aureus isolate 5 incubated overnight by agar dilution method. Type of assay: functional. A digest of the protocol:
as §1
`C[C@]12C[C@@]34C=CC(=O)[C@@](C)(CCC(=O)Nc5c(O)ccc(C(=O)O)c5O)[C@@H]3[C@H](C[C@@H]1C4)O2` displayed an MIC of 1 µg/mL (≈ 2.27 µM).

For `C[C@]12C[C@]34C[C@@H]1C[C@H](O2)[C@H]3[C@](C)(CCC(=O)Nc1c(O)ccc(C(=O)O)c1O)C(=O)C[C@@H]4SC(=O)c1cc(F)cc(F)c1`, the lowest concentration to inhibit growth (MIC) was 2 µg/mL (≈ 3.25 µM).

`C[C@]12C[C@]34C[C@@H]1C[C@H](O2)[C@H]3[C@](C)(CCC(=O)Nc1c(O)ccc(C(=O)O)c1O)C(=O)C[C@@H]4SC(=O)c1ccccc1F` came in with a minimal inhibitory concentration (MIC) of 2 µg/mL (≈ 3.35 µM).

In another assay the test system is Staphylococcus aureus. The assay can be described thus: Antibacterial activity against methicillin-resistant Staphylococcus aureus isolate 11 incubated overnight by agar dilution method. Type of assay: functional. A digest of the protocol:
as §1
The compound `C[C@]12C[C@@]34C=CC(=O)[C@@](C)(CCC(=O)Nc5c(O)ccc(C(=O)O)c5O)[C@@H]3[C@H](C[C@@H]1C4)O2` yielded an MIC of 1 µg/mL (≈ 2.27 µM).

`C[C@]12C[C@]34C[C@@H]1C[C@H](O2)[C@H]3[C@](C)(CCC(=O)Nc1c(O)ccc(C(=O)O)c1O)C(=O)C[C@@H]4SC(=O)c1ccccc1F` yielded an MIC of 2 µg/mL (≈ 3.35 µM).

Another assay concerns Staphylococcus aureus. The assay can be described thus: Antibacterial activity against methicillin-resistant Staphylococcus aureus isolate 10 incubated overnight by agar dilution method. Type of assay: functional. Put shortly: as §1
In the case of `C[C@]12C[C@@]34C=CC(=O)[C@@](C)(CCC(=O)Nc5c(O)ccc(C(=O)O)c5O)[C@@H]3[C@H](C[C@@H]1C4)O2`, the MIC turned out to be 0.5 µg/mL (≈ 1.13 µM).

The compound `C[C@]12C[C@]34C[C@@H]1C[C@H](O2)[C@H]3[C@](C)(CCC(=O)Nc1c(O)ccc(C(=O)O)c1O)C(=O)C[C@@H]4SC(=O)c1cc(F)cc(F)c1` displayed an MIC of 2 µg/mL (≈ 3.25 µM).

With `C[C@]12C[C@]34C[C@@H]1C[C@H](O2)[C@H]3[C@](C)(CCC(=O)Nc1c(O)ccc(C(=O)O)c1O)C(=O)C[C@@H]4SC(=O)c1ccccc1F`, the MIC worked out at 1 µg/mL (≈ 1.67 µM).

The subject of the next assay is Staphylococcus aureus. The assay can be described thus: Antibacterial activity against methicillin-resistant Staphylococcus aureus isolate 6 incubated overnight by agar dilution method. Format: functional. A digest of the protocol: as §1
The compound `C[C@]12C[C@@]34C=CC(=O)[C@@](C)(CCC(=O)Nc5c(O)ccc(C(=O)O)c5O)[C@@H]3[C@H](C[C@@H]1C4)O2` showed an MIC of 1 µg/mL (≈ 2.27 µM).

The compound `C[C@]12C[C@]34C[C@@H]1C[C@H](O2)[C@H]3[C@](C)(CCC(=O)Nc1c(O)ccc(C(=O)O)c1O)C(=O)C[C@@H]4SC(=O)c1cc(F)cc(F)c1` came in with an MIC of 1 µg/mL (≈ 1.62 µM).

Consider `C[C@]12C[C@]34C[C@@H]1C[C@H](O2)[C@H]3[C@](C)(CCC(=O)Nc1c(O)ccc(C(=O)O)c1O)C(=O)C[C@@H]4SC(=O)c1ccccc1F`, for which 1 µg/mL (≈ 1.67 µM) was the least that counted as inhibitory (MIC).

A further assay concerns Staphylococcus aureus. The assay can be described thus: Antibacterial activity against Staphylococcus aureus ATCC 29213 incubated overnight by agar dilution method. Type of assay: functional. Put shortly:
as §1
Take `C[C@]12C[C@@]34C=CC(=O)[C@@](C)(CCC(=O)Nc5c(O)ccc(C(=O)O)c5O)[C@@H]3[C@H](C[C@@H]1C4)O2`: the lowest concentration to inhibit growth (MIC) was 1 µg/mL (≈ 2.27 µM).

For the compound `C[C@]12C[C@]34C[C@@H]1C[C@H](O2)[C@H]3[C@](C)(CCC(=O)Nc1c(O)ccc(C(=O)O)c1O)C(=O)C[C@@H]4SC(=O)c1cc(F)cc(F)c1`, the MIC is 2 µg/mL (≈ 3.25 µM).

`C[C@]12C[C@]34C[C@@H]1C[C@H](O2)[C@H]3[C@](C)(CCC(=O)Nc1c(O)ccc(C(=O)O)c1O)C(=O)C[C@@H]4SC(=O)c1ccccc1F` yielded an MIC of 1 µg/mL (≈ 1.67 µM).

A further assay has as its system Staphylococcus aureus. The assay can be described thus: Antibacterial activity against methicillin-resistant Staphylococcus aureus isolate 9 incubated overnight by agar dilution method. Format: functional. Put shortly: as §1
In turn, `C[C@]12C[C@@]34C=CC(=O)[C@@](C)(CCC(=O)Nc5c(O)ccc(C(=O)O)c5O)[C@@H]3[C@H](C[C@@H]1C4)O2` gave a minimal inhibitory concentration (MIC) of 1 µg/mL (≈ 2.27 µM).

The compound `C[C@]12C[C@]34C[C@@H]1C[C@H](O2)[C@H]3[C@](C)(CCC(=O)Nc1c(O)ccc(C(=O)O)c1O)C(=O)C[C@@H]4SC(=O)c1cc(F)cc(F)c1` came in with an MIC of 2 µg/mL (≈ 3.25 µM).

In the case of `C[C@]12C[C@]34C[C@@H]1C[C@H](O2)[C@H]3[C@](C)(CCC(=O)Nc1c(O)ccc(C(=O)O)c1O)C(=O)C[C@@H]4SC(=O)c1ccccc1F`, it took 1 µg/mL (≈ 1.67 µM) to inhibit growth (MIC).

For the next assay, the system named is Staphylococcus aureus. The experiment in a line: Antibacterial activity against methicillin-sensitive Staphylococcus aureus isolate 1 incubated overnight by agar dilution method. Type of assay: functional. Put shortly: as §1
Consider `C[C@]12C[C@@]34C=CC(=O)[C@@](C)(CCC(=O)Nc5c(O)ccc(C(=O)O)c5O)[C@@H]3[C@H](C[C@@H]1C4)O2`, for which the MIC is 0.5 µg/mL (≈ 1.13 µM).

Regarding `C[C@]12C[C@]34C[C@@H]1C[C@H](O2)[C@H]3[C@](C)(CCC(=O)Nc1c(O)ccc(C(=O)O)c1O)C(=O)C[C@@H]4SC(=O)c1cc(F)cc(F)c1`, inhibition of growth (MIC) required 1 µg/mL (≈ 1.62 µM).

`C[C@]12C[C@]34C[C@@H]1C[C@H](O2)[C@H]3[C@](C)(CCC(=O)Nc1c(O)ccc(C(=O)O)c1O)C(=O)C[C@@H]4SC(=O)c1ccccc1F` registered a minimal inhibitory concentration (MIC) of 1 µg/mL (≈ 1.67 µM).
